Activity calls are given as the source filed them. The rule behind the calls is not given here.
Legend:
[1] = system: Trypanosoma brucei rhodesiense; assay: Antitrypanosomal activity against Trypanosoma brucei rhodesiense STIB900 after 72 hrs by Alamar blue assay; type: functional, organism-based; conditions: STIB900, 72 h
L6 = assay: Cytotoxicity against rat L6 cells after 72 hrs by Alamar blue assay; type: cell-based; conditions: L6, 72 h
Procedure, shortened: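 Rat L6 myoblast cells; cytotoxic IC50 taken as the average of duplicate determinations.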

Plasmodium falciparum = assay: Antiplasmodial activity against chloroquine-resistant Plasmodium falciparum K1; type: functional, organism-based
Procedure, shortened: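 Chloroquine-resistant K1 strain tested in vitro. IC50 is the average of duplicate determinations.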

Leishmania donovani = assay: Antileishmanial activity against amastigotes of Leishmania donovani MHOM/SD/62/IS-CL2D; type: functional, organism-based
Procedure, shortened: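 Axenic amastigotes of L. donovani MHOM/SD/62/IS-CL2D; IC50 taken as the average of at least two determinations.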

[2] = Selectivity index, ratio of IC50 for rat L6 cells to IC50 for Trypanosoma brucei rhodesiense STIB900; type: toxicity, cell-based; conditions: read-out: Ratio IC50
Procedure, shortened: (§1)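 SI = IC50 in rat L6 myoblasts / IC50 against the parasite (T. b. rhodesiense STIB900 or P. falciparum K1). Each IC50 is the average of duplicate determinations.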

[3] = system: Trypanosoma brucei rhodesiense; assay: Antitrypanosomal activity against Trypanosoma brucei rhodesiense STIB900 infected in NMRI mouse assessed as mean survival days at 25 mg/kg, po administered for 4 days; type: functional
Procedure, shortened: (§2)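 Female NMRI mice, acute infection model with T. b. rhodesiense STIB900. Compound given as a single daily dose for four days, intraperitoneally or orally. Cure means survival to 60 days post-infection without parasitaemia relapse. Mean survival recorded in days.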

[4] = Selectivity index, ratio of IC50 for rat L6 cells to IC50 for chloroquine-resistant Plasmodium falciparum K1; type: toxicity, cell-based; conditions: read-out: Ratio IC50; procedure, shortened: as §1
[5] = Selectivity index, ratio of IC50 for rat L6 cells to IC50 for amastigotes of Leishmania donovani; type: toxicity, cell-based; conditions: read-out: Ratio IC50
Procedure, shortened: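 SI = IC50 in rat L6 myoblasts / IC50 against L. donovani MHOM/SD/62/IS-CL2D axenic amastigotes. The amastigote IC50 is the average of at least two determinations; the L6 IC50 is the average of duplicates.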

[6] = system: Trypanosoma brucei rhodesiense; assay: Antitrypanosomal activity against Trypanosoma brucei rhodesiense STIB900 infected in NMRI mouse assessed as mean survival days at 5 mg/kg, ip administered for 4 days; type: functional; conditions: route intraperitoneal; procedure, shortened: as §2
[7] = system: Trypanosoma brucei rhodesiense; assay: Antitrypanosomal activity against Trypanosoma brucei rhodesiense STIB900 infected in NMRI mouse assessed as cured animal at 25 mg/kg, po administered for 4 days; type: functional, organism-based; design: dose 25 mg/kg
Procedure, shortened: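 Acute model in female NMRI mice infected with T. b. rhodesiense STIB900. Single daily doses given for four days, intraperitoneally or orally. Mice surviving 60 days post-infection without parasitaemia relapse counted as cured; result reported as cured/infected out of 4 mice per group, with mean survival in days.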

SMILES: CO/N=C(\N)c1ccc(COc2ccc(/C(N)=N/OC)cc2Br)cc1.Cl.Cl
- IC50 [1]: 18.8 µM
- IC50 (L6): 101 µM
- IC50 (Plasmodium falciparum): > 10.2 µM
- IC50 (Leishmania donovani): > 100 µM
- selectivity ratio [2]: 5
- MSD [3]: >32.5 days
- selectivity ratio [4]: < 10
- selectivity ratio [5]: < 1

SMILES: N=C(N)c1ccc(-c2ccc(-c3ccc(C(=N)N)cc3)o2)cc1 [FURAMIDINE]
- MSD [6]: >46 days

SMILES: N=C(N)c1cccc(OCc2cccc([N+](=O)[O-])c2)c1
- IC50 [1]: 0.481 µM
- IC50 (L6): 78.9 µM
- IC50 (Plasmodium falciparum): > 3.16 µM
- selectivity ratio [2]: 164
- selectivity ratio [4]: < 25

SMILES: CO/N=C(\N)c1ccc(COc2ccc(/C(N)=N/OC)cc2I)cc1.Cl.Cl
- IC50 [1]: 50.4 µM
- Activity [7]: inactive
- IC50 (L6): 86.6 µM
- IC50 (Plasmodium falciparum): > 10.3 µM
- selectivity ratio [2]: 2
- MSD [3]: 29.75 days
- selectivity ratio [4]: < 8

SMILES: CO/N=C(\N)c1ccc(COc2ccc(/C(N)=N/OC)cc2)cc1.Cl.Cl
- IC50 [1]: > 224 µM
- Activity [7]: inactive
- IC50 (L6): > 224 µM
- IC50 (Plasmodium falciparum): 5.78 µM
- IC50 (Leishmania donovani): > 100 µM
- MSD [3]: 13.25 days
- selectivity ratio [5]: 2

SMILES: N=C(N)c1ccc(OCc2ccccc2)cc1
- IC50 [1]: 1.84 µM
- IC50 (L6): 127 µM
- IC50 (Plasmodium falciparum): > 3.56 µM
- selectivity ratio [2]: 69
- selectivity ratio [4]: < 36

SMILES: CO/N=C(\N)c1cccc(COc2c(Br)cc(/C(N)=N/OC)cc2Br)c1.Cl.Cl
- IC50 [1]: 69.7 µM
- Activity [7]: inactive
- IC50 (L6): 54.7 µM
- IC50 (Plasmodium falciparum): 6.79 µM
- IC50 (Leishmania donovani): > 50 µM
- selectivity ratio [2]: < 1
- MSD [3]: >31.5 days
- selectivity ratio [4]: 8
- selectivity ratio [5]: < 1

SMILES: N=C(N)c1cccc(OCc2ccccc2)c1
- IC50 [1]: 9.32 µM
- IC50 (L6): 156 µM
- IC50 (Plasmodium falciparum): > 3.81 µM
- selectivity ratio [2]: 17
- selectivity ratio [4]: < 41

SMILES: Cl.Cl.Cl.N/C(=N\O)c1cccc(COc2ccc(/C(N)=N/O)cc2Cl)c1
- IC50 [1]: 49.2 µM
- IC50 (L6): 2.26 µM
- IC50 (Plasmodium falciparum): > 11.2 µM
- IC50 (Leishmania donovani): > 100 µM
- selectivity ratio [2]: < 1
- MSD [3]: >39 days
- selectivity ratio [4]: < 1
- selectivity ratio [5]: < 1

SMILES: CC(C)NC(=N)c1ccc(COc2ccc(C(=N)NC(C)C)cc2)cc1
- IC50 [1]: 1.35 µM
- IC50 (L6): > 144 µM
- IC50 (Plasmodium falciparum): 0.02 µM
- IC50 (Leishmania donovani): 26.6 µM
- selectivity ratio [2]: > 107
- selectivity ratio [4]: > 7370
- selectivity ratio [5]: > 5

SMILES: CC(C)c1ccc(OCc2ccc(C(=N)N)cc2)cc1
- IC50 [1]: 1.29 µM
- IC50 (L6): 5.36 µM
- IC50 (Plasmodium falciparum): 2.37 µM
- IC50 (Leishmania donovani): 49.5 µM
- selectivity ratio [2]: 4
- selectivity ratio [4]: 3
- selectivity ratio [5]: < 1

SMILES: N=C(N)c1ccc(OCCCCCOc2ccc(C(=N)N)cc2)cc1 [PENTAMIDINE]
- MSD [6]: >38 days

SMILES: C[C@@H]1CC[C@H]2[C@@H](C)C(=O)O[C@@H]3O[C@@]4(C)CC[C@@H]1[C@]32OO4 [ARTEMISININ]
- IC50 (L6): > 319 µM
- IC50 (Plasmodium falciparum): 0.0041 µM

SMILES: N=C(N)c1cccc(COc2ccc(C(=N)N)cc2I)c1
- IC50 [1]: 0.005 µM
- IC50 (L6): 6.06 µM
- IC50 (Plasmodium falciparum): 0.013 µM
- IC50 (Leishmania donovani): 1.27 µM
- selectivity ratio [2]: 1190
- MSD [6]: >31.25 days
- selectivity ratio [4]: 477
- selectivity ratio [5]: 5

SMILES: N=C(N)c1ccc(COc2ccc(C(=N)N)cc2I)cc1
- IC50 [1]: 0.017 µM
- IC50 (L6): 5.3 µM
- IC50 (Plasmodium falciparum): 0.006 µM
- IC50 (Leishmania donovani): 1.94 µM
- selectivity ratio [2]: 312
- MSD [6]: >41.5 days
- selectivity ratio [4]: 898
- selectivity ratio [5]: 3

SMILES: N=C(N)c1ccc(COc2ccc(C(=N)N)cc2Cl)cc1
- IC50 [1]: 0.022 µM
- IC50 (L6): 3.2 µM
- IC50 (Plasmodium falciparum): 0.006 µM
- IC50 (Leishmania donovani): 2.89 µM
- selectivity ratio [2]: 147
- MSD [6]: >51 days
- selectivity ratio [4]: 552
- selectivity ratio [5]: 1

SMILES: N=C(N)c1cccc(COc2ccc(C(=N)N)cc2Br)c1
- IC50 [1]: 0.005 µM
- IC50 (L6): 15.7 µM
- IC50 (Plasmodium falciparum): 0.052 µM
- IC50 (Leishmania donovani): 1.86 µM
- selectivity ratio [2]: 3410
- MSD [6]: >37.5 days
- selectivity ratio [4]: 302
- selectivity ratio [5]: 8

SMILES: CO/N=C(\N)c1cccc(COc2c(Br)cc(/C(N)=N/OC)cc2OC)c1.Cl.Cl
- IC50 [1]: 81.5 µM
- IC50 (L6): 70.5 µM
- IC50 (Plasmodium falciparum): 3.35 µM
- IC50 (Leishmania donovani): > 100 µM
- selectivity ratio [2]: < 1
- MSD [3]: >52.25 days
- selectivity ratio [4]: 21
- selectivity ratio [5]: < 1

SMILES: COc1ccc(OCc2ccc(C(=N)N)cc2)cc1
- IC50 [1]: 3.95 µM
- IC50 (L6): 143 µM
- IC50 (Plasmodium falciparum): > 3.42 µM
- selectivity ratio [2]: 36
- selectivity ratio [4]: < 42

SMILES: CO/N=C(\N)c1cccc(COc2c(OC)cc(/C(N)=N/OC)cc2OC)c1.Cl.Cl
- IC50 [1]: 109 µM
- Activity [7]: inactive
- IC50 (L6): > 188 µM
- IC50 (Plasmodium falciparum): > 10.4 µM
- IC50 (Leishmania donovani): > 100 µM
- selectivity ratio [2]: > 1
- MSD [3]: 15 days
- selectivity ratio [5]: < 2

SMILES: N=C(N)c1cc(I)c(OCc2cccc([N+](=O)[O-])c2)c(I)c1
- IC50 [1]: 2.66 µM
- IC50 (L6): 7.72 µM
- IC50 (Plasmodium falciparum): 0.296 µM
- IC50 (Leishmania donovani): 34.3 µM
- selectivity ratio [2]: 3
- selectivity ratio [4]: 26
- selectivity ratio [5]: < 1

SMILES: N=C(N)c1cccc(COc2cccc([N+](=O)[O-])c2)c1
- IC50 [1]: 7.28 µM
- IC50 (L6): 104 µM
- IC50 (Plasmodium falciparum): > 3.07 µM
- selectivity ratio [2]: 14
- selectivity ratio [4]: < 34

SMILES: N=C(N)c1ccc(COc2ccc(N)cc2)cc1
- IC50 [1]: 3 µM
- IC50 (L6): > 271 µM
- IC50 (Plasmodium falciparum): 2.56 µM
- selectivity ratio [2]: > 90
- selectivity ratio [4]: > 106

SMILES: Cl.Cl.Cl.Cl.N/C(=N\O)c1cccc(COc2c(Cl)cc(/C(N)=N/O)cc2Cl)c1
- IC50 [1]: 26.4 µM
- IC50 (L6): 14.4 µM
- IC50 (Plasmodium falciparum): 11.5 µM
- IC50 (Leishmania donovani): > 100 µM
- selectivity ratio [2]: < 1
- MSD [3]: >53.25 days
- selectivity ratio [4]: 1
- selectivity ratio [5]: < 1

SMILES: N=C(N)c1ccc(COc2ccc([N+](=O)[O-])cc2)cc1
- IC50 [1]: 4.41 µM
- IC50 (L6): 79.2 µM
- IC50 (Plasmodium falciparum): > 3.07 µM
- selectivity ratio [2]: 18
- selectivity ratio [4]: < 26

SMILES: CO/N=C(\N)c1cccc(COc2c(I)cc(/C(N)=N/OC)cc2OC)c1.Cl.Cl
- IC50 [1]: 75.1 µM
- IC50 (L6): 81.4 µM
- IC50 (Plasmodium falciparum): 1.12 µM
- IC50 (Leishmania donovani): > 100 µM
- selectivity ratio [2]: 1
- MSD [3]: 40.25 days
- selectivity ratio [4]: 73
- selectivity ratio [5]: < 1

SMILES: N=C(N)c1ccc(COc2ccccc2)cc1
- IC50 [1]: 3.71 µM
- IC50 (L6): 167 µM
- IC50 (Plasmodium falciparum): > 3.56 µM
- selectivity ratio [2]: 45
- selectivity ratio [4]: < 47

SMILES: N=C(N)c1ccc(COc2cccc([N+](=O)[O-])c2)cc1
- IC50 [1]: 2.12 µM
- IC50 (L6): 57.8 µM
- IC50 (Plasmodium falciparum): > 3.25 µM
- selectivity ratio [2]: 27
- selectivity ratio [4]: < 18

SMILES: CO/N=C(\N)c1ccc(COc2c(OC)cc(/C(N)=N/OC)cc2OC)cc1.Cl.Cl
- IC50 [1]: 129 µM
- Activity [7]: inactive
- IC50 (L6): > 190 µM
- IC50 (Plasmodium falciparum): > 10.6 µM
- IC50 (Leishmania donovani): 100 µM
- selectivity ratio [2]: > 1
- MSD [3]: 11.75 days
- selectivity ratio [5]: > 2

SMILES: N=C(N)c1ccc(COc2ccc(Cl)cc2)cc1
- IC50 [1]: 2.71 µM
- IC50 (L6): 20.7 µM
- IC50 (Plasmodium falciparum): > 3.36 µM
- selectivity ratio [2]: 8
- selectivity ratio [4]: < 6

SMILES: N=C(N)c1ccc(OCc2ccc([N+](=O)[O-])cc2)c(I)c1
- IC50 [1]: 1.9 µM
- IC50 (L6): 10.7 µM
- IC50 (Plasmodium falciparum): 0.951 µM
- IC50 (Leishmania donovani): > 50 µM
- selectivity ratio [2]: 6
- selectivity ratio [4]: 11
- selectivity ratio [5]: < 1

From ChEMBL document CHEMBL2417357, “Synthesis and antiprotozoal activities of benzyl phenyl ether diamidine derivatives” (Eur J Med Chem, 2013)
